Assay results taken from the array DNA melting data of Ke et al. (doi:10.1101/2024.01.08.574731).

Tests used:
[1] = folding enthalpy; higher = less favourable; fluorescence melt of hairpins on a sequencing array, two-state fit; settings: sodium 0.088 M
Outline: (§1)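 On a sequenced MiSeq flow cell, library hairpins with annealed Cy3 and quencher oligos were imaged for Cy3 fluorescence in 2.5 °C steps up to 60 °C, in 50 mM Na-HEPES pH 8.0, 25 mM NaCl. Normalisation used pre-quench Cy3 and control constructs. Bootstrapped two-state fits gave melting temperature and folding enthalpy, combined by inverse variance across four replicates and with fitted temperatures raised by 9.35 °C to match UV melts.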

[2] = melting temperature; fluorescence melt of hairpins on a sequencing array, two-state fit, raised by 9.35 °C to match UV melts; settings: sodium 0.088 M
Outline: as §1

Row | Sequence | folding enthalpy [1] [kcal/mol] | Tm [2] [°C]
1 | GCACCGCGAAAGCTGTGC ((((.((....)).)))) | -32.1 | 66.2
2 | GCACCGGGAAACCGGCGC ((.((((....)))).)) | -41.3 | 59.6
3 | GCACCGGGAAACTGGTGC (((((.(....).))))) | -41 | 61.2
4 | GCACCTGCGAAAGCATGC (((..(((....)))))) | -9.15 | 33.6
5 | GCACCTGGAAACAGACGC ((..(((....)))..)) | -15.3 | 29.2
6 | GCACGACGAAAGTCTGC (((.(((....)))))) | -20.8 | 52.4
7 | GCACGAGAAATCGTGC ((((((....)))))) | -32 | 68.6
8 | GCACGCCGAAAGGCTGC (((.(((....)))))) | -21.8 | 64.6
9 | GCACGCCGAAAGGCTTGC (((.(((....))).))) | -28.7 | 58.3
10 | GCACGCGAAAGCGAATGC ((((((....)))..))) | -18.6 | 49.2
11 | GCACGCGAAAGCGCTTGC ((((((....)))..))) | -13.3 | 42.8
12 | GCACGCGAAAGCGGTTGC ((((((....)))..))) | -13.3 | 49.5
13 | GCACGCGAAAGCGTTGC ((((((....))).))) | -17.8 | 64.7
14 | GCACGCGGAAACGCGTAC (.(((((....))))).) | -10.1 | 48.1
15 | GCACGGCGAAAGCACTGC (((..((....))..))) | -20.1 | 40.5
16 | GCACGGCGAAAGCCAAGC ((..(((....)))..)) | -15.4 | 46.6
17 | GCACGGCGAAAGCCATGC (((.(((....))).))) | -36 | 55.1
18 | GCACGGCGAAAGCTATGC (((..((....))..))) | -19.9 | 42.1
19 | GCACGTCGAAAGACTTGC (((.(((....))).))) | -40.6 | 51.1
20 | GCACGTGCGAAAGCATGC (((..(((....)))))) | -8.57 | 40.4
21 | GCACGTGGAAACACGCGC ((.((((....)))).)) | -38.4 | 57.5
22 | GCACGTGGAAACATGTGC ((((.((....)).)))) | -36.8 | 56.9
23 | GCACTAACGAAAGTTTGC (((..(((....)))))) | -15 | 32.7

Row | Sequence | folding enthalpy [1] [kcal/mol] | Tm [2] [°C]
24 | GCACTACGAAAGTATGC (((.(((....)))))) | -25.5 | 43
25 | GCACTAGGAAACTAGTAC (.(((((....))))).) | -20.8 | 31
26 | GCACTATCGAAAGATTGC (((..(((....)))))) | -17.7 | 30.6
27 | GCACTCGAAAGAGATTGC ((((((....)))..))) | -15.2 | 34.2
28 | GCACTCGAAAGAGGATGC ((((((....)))..))) | -22.4 | 40.1
29 | GCACTCGCGAAAGCGTGC (((..(((....)))))) | -14.7 | 50.5
30 | GCACTGCGAAAGCACAGC ((..(((....)))..)) | -11.6 | 29.2
31 | GCACTGCGAAAGCACTGC (((.(((....))).))) | -28.1 | 44.4
32 | GCACTGCGAAAGCATGC (((.(((....)))))) | -20.7 | 53.1
33 | GCACTGCGAAAGCCGTGC ((((.((....)).)))) | -37.2 | 63.3
34 | GCACTGCGAAAGCGATGC (((..((....))..))) | -19.7 | 45
35 | GCACTGCGAAAGCGTTGC (((..((....))..))) | -23.6 | 45.3
36 | GCACTTGGAAACAAATGC (((.(((....))).))) | -24.8 | 35.4
37 | GCACTTGGAAACAGGTGC ((((.((....)).)))) | -48.4 | 51.7
38 | GCAGAACGAAAGTTATGC (((.(((....))).))) | -39.3 | 55.4
39 | GCAGAACGAAAGTTTGC (((.(((....)))))) | -25.9 | 44.7
40 | GCAGAAGAAATTCTGC ((((((....)))))) | -32.6 | 52.9
41 | GCAGAAGGAAACTTCCGC ((.((((....)))).)) | -20.6 | 37.5
42 | GCAGACCCGAAAGGGTGC (((..(((....)))))) | -14.2 | 50.3
43 | GCAGACCGAAAGGTGTGC (((.(((....))).))) | -35.8 | 63
44 | GCAGACCGAAAGGTTTGC (((.(((....))).))) | -41.6 | 63.4
45 | GCAGACGAAAGTCTTGC ((((((....))).))) | -27 | 51.3
46 | GCAGACGGAAACATCTGC (((((.(....).))))) | -29.9 | 44.5

Row | Sequence | folding enthalpy [1] [kcal/mol] | Tm [2] [°C]
47 | GCAGACGGAAACGTCCGC ((.((((....)))).)) | -24 | 52.6
48 | GCAGAGCGAAAGCACTGC ((((.((....)).)))) | -34 | 67.4
49 | GCAGAGCGAAAGCCATGC (((..((....))..))) | -18.9 | 45.7
50 | GCAGAGCGAAAGCTATGC (((.(((....))).))) | -44.8 | 59.7
51 | GCAGAGCGAAAGCTTGC (((.(((....)))))) | -20.6 | 53.7
52 | GCAGAGCGAAAGCTTGGC ((..(((....)))..)) | -18.8 | 49.5
53 | GCAGAGGGAAACCTCCGC ((.((((....)))).)) | -26 | 44.7
54 | GCAGAGGGAAACCTCTAC (.(((((....))))).) | -14.7 | 35.2
55 | GCAGATGGAAACATTTGC (((.(((....))).))) | -33.7 | 44.5
56 | GCAGCACGAAAGTGTGC (((.(((....)))))) | -18.6 | 55.7
57 | GCAGCAGGAAACCGCTAC (.(((.(....).))).) | -14.6 | 28.1
58 | GCAGCCGAAAGGCATTGC ((((((....)))..))) | -15.6 | 41.5
59 | GCAGCCGAAAGGCTATGC ((((((....)))..))) | -14 | 47.4
60 | GCAGCGCGAAAGCCCGGC ((.(.((....)).).)) | -17.6 | 39.3
61 | GCAGCGCGAAAGCCGTGC (((..((....))..))) | -15.3 | 43.9
62 | GCAGCGCGAAAGCGACGC ((..(((....)))..)) | -18.4 | 60.7
63 | GCAGCGCGAAAGCTCCGC ((.(.((....)).).)) | -11.6 | 37.9
64 | GCAGCGGCGAAAGCCTGC (((..(((....)))))) | -12.9 | 52.2
65 | GCAGCGGGAAACCGCTAC (.(((((....))))).) | -11.3 | 40.2
66 | GCAGCGGGAAACCGTTGC (((.(((....))).))) | -39.4 | 57.9
67 | GCAGCGTCGAAAGACTGC (((..(((....)))))) | -14 | 44.4
68 | GCAGCTCGAAAGAGTTGC (((.(((....))).))) | -44.2 | 59.6
69 | GCAGCTGGAAACAACTGC ((((.((....)).)))) | -39.9 | 46.6

Row | Sequence | folding enthalpy [1] [kcal/mol] | Tm [2] [°C]
70 | GCAGGAACGAAAGTTTGC (((..(((....)))))) | -16.6 | 36
71 | GCAGGCACGAAAGTGTGC (((..(((....)))))) | -14.9 | 39.1
72 | GCAGGCGAAAGCCACTGC ((((((....)))..))) | -15.9 | 48
73 | GCAGGCGAAAGCCCGTGC ((((((....)))..))) | -13.1 | 43.6
74 | GCAGGCGAAAGCCTTGC ((((((....))).))) | -17.6 | 59.2
75 | GCAGGCGGAAACGCCCAC (..((((....))))..) | -6.7 | 27.1
76 | GCAGGGACGAAAGTCTGC (((..(((....)))))) | -23 | 47.9
77 | GCAGGGCGAAAGCCCAGC ((.((((....)))).)) | -19.5 | 68.2
78 | GCAGGGCGAAAGCCGCGC ((..(((....)))..)) | -22.2 | 64.7
79 | GCAGGGCGAAAGCGATGC (((..((....))..))) | -26.1 | 57
80 | GCAGGTGCGAAAGCATGC (((..(((....)))))) | -13.5 | 43.9
81 | GCAGGTGGAAACACCCAC (..((((....))))..) | -10.6 | 32.1
82 | GCAGGTGGAAACGTCTGC ((((..(....)..)))) | -25.7 | 42.5
83 | GCAGTAGAAATACTGC ((((((....)))))) | -34.6 | 54.8
84 | GCAGTAGGAAACTATTGC (((.(((....))).))) | -26.9 | 42.6
85 | GCAGTCACGAAAGTGTGC (((..(((....)))))) | -19.5 | 38
86 | GCAGTCGAAAGACTTGC ((((((....))).))) | -22.6 | 50.4
87 | GCAGTCGCGAAAGCGTGC (((..(((....)))))) | -14.2 | 46.1
88 | GCAGTGACGAAAGTCTGC (((..(((....)))))) | -23.8 | 48
89 | GCAGTGCGAAAGCAAAGC ((..(((....)))..)) | -13.3 | 51.3
90 | GCAGTGCGAAAGCAGAGC ((..(((....)))..)) | -11.6 | 50.9
91 | GCAGTGCGAAAGCAGCGC ((..(((....)))..)) | -17 | 59.7
